Compounds with a hit are over-represented: about 0.61% of the library has one in this group of screens.
CFTR F508del cor: correctors of CFTR F508del function in bronchial epithelial cells; CFBE cells, YFP halide quenching; stimulated with forskolin plus potentiator P3; % fluorescence drop versus neutral controls; activity (quench increase), % at 7.58 µM; actives 0.36% (n = 350,000); AID 720511;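 active means mean added fluorescence quench of at least 8% versus neutral control, with both replicates also reaching 8%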;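 further: cells transiently co-express mutant CFTR-F508del with the halide-sensitive YFP; corrector assay measuring rescue of mutant channel to the surface after 24 h compound exposure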
XiGFP reactiv: activators of X-chromosome reactivation in mouse fibroblasts; activation, % at 7.58 µM; XiGFP mouse fibroblasts, % GFP-positive cells imaging, 3 d; cells co-treated with 5-aza-dC sensitizer; scaled so ellipticine positive control = 100%; actives 0.055% (n = 360,000); AID 743238;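 active means mean normalized replicate activation at least 10% and every replicate at or above 10%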;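 further: 0% = median of on-plate neutral control wells and 100% = ellipticine 6 µM median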
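System: XiGFP fibroblasts, SV40-immortalized. Medium: DMEM plus 5-aza-dC sensitizer. Doses: single point. Timing: 3 d treatment, 15 min room-temperature fixation. Control set: ellipticine 6 µM.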
E-sel inducer: E-selectin induction on HUVECs. HUVEC E-selectin immunofluorescence imaging; normalized: neutral wells 0, TNF-alpha wells 100. activation, % at 7.58 µM. actives 0.37% (n = 260,000);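 active means mean E-selectin-positive cell signal at least 10% of the positive control, reached in at least 60% of replicates, without over 20% cell loss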
Target sequence (P16581 whole entry, looked up): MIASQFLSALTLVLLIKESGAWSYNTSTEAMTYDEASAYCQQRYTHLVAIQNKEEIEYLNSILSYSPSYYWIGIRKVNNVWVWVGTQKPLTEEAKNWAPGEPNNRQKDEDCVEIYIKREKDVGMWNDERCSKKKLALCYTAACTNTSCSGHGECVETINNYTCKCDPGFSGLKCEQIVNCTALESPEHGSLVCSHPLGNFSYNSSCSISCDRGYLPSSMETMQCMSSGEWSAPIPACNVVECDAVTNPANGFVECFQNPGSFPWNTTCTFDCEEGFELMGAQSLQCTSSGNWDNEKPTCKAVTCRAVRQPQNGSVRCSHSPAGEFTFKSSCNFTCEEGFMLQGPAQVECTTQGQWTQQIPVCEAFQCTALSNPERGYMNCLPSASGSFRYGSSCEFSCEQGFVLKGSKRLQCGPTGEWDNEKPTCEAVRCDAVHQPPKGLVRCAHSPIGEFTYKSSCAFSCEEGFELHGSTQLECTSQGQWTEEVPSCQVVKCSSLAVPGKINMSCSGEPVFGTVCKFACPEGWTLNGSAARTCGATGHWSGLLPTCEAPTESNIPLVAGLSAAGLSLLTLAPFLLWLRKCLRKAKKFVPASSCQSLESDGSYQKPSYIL
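Assay system: HUVEC, human umbilical vein endothelial cells / Amount: 3,000 HUVEC/well / Controls: TNF-alpha positive control, DMSO neutral control / Compound dosing: single concentration / Medium: EGM-2 over gelatin coat / Evaluation: percent E-selectin-positive cells / Signal: immunofluorescence imaging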
The depositor's hits bear a star; . = not tested or not shown; ! = not active in a repeat.

SMILES	CFTR F508del cor	XiGFP reactiv	E-sel inducer
CC(C)(C)[S@@](=O)N1Cc2cc(C(=O)N3CCCCC3)nc(-c3cccc(-c4ccccc4F)c3)c2[C@H]1CCO	-2	0	0
C[C@@H]1CN([C@@H](C)CO)C(=O)c2ccccc2-c2ccccc2CO[C@@H]1CN(C)C(=O)[C@H](C)c1ccccc1	-3	-1	0
COCCNC(=O)[C@H]1[C@H](CO)[C@H]2Cn3c(ccc(-c4ccc(F)cc4)c3=O)[C@@H]1N2C	-5	0	0
COc1ccc(/C=C\c2onc(C)c2S(=O)(=O)N2CCC(C(=O)NCc3ccco3)CC2)cc1	1	11*	0
CN(C)CC(=O)Nc1ccc2c(c1)[C@H]1C[C@@H](CC(=O)NCc3cc(F)ccc3F)O[C@H](CO)[C@H]1O2	-1	0	0
Cc1noc(C)c1S(=O)(=O)N(C)C[C@@H]1Oc2ccc(NS(C)(=O)=O)cc2CC(=O)N([C@@H](C)CO)C[C@H]1C	1	0	0
CN(CC1CCCO1)S(=O)(=O)c1ccc(C(=O)Nc2nnc(-c3ccccc3)o2)cc1 (centres undefined)	8.2*	0	0
C[C@H]1CN([C@@H](C)CO)S(=O)(=O)c2ccc(/C=C/c3ccccc3)cc2O[C@@H]1CN(C)C(=O)Nc1ccc(F)cc1	10*	-1	1
C[C@H](CO)N1C[C@H](C)[C@H](CN(C)C(=O)Cc2ccccc2)OCCCC[C@H](C)Oc2ccc(NC(=O)Cc3ccccc3)cc2C1=O	-2	1	0
COCC(=O)Nc1ccc2c(c1)C(=O)N(C)C[C@H](OC)[C@@H](C)CN(Cc1ccccn1)[C@H](C)CO2	3	0	0
COc1ccccc1CNC(=O)Nc1nc(C(N)Cc2ccc(Cl)cc2)cs1 (centres undefined)	8.3*	0	0
O=C(O)c1ccccc1-c1nc(-c2ccccc2)c(-c2ccccc2)[nH]1	13*	0	.
CC1=CN2C(=NC(=O)CC2(C)C(=O)N(CC(=O)NC2CCCC2)Cc2ccccc2)C=C1 (centres undefined)	0	0	0
O=C(O)COc1ccccc1-c1nc(-c2ccccc2)c(-c2ccccc2)[nH]1	1	0	.
CCCNC(=O)C[C@@H]1CC[C@@H]2[C@@H](COc3ccc(NC(=O)Cc4cccs4)cc3C(=O)N2C)O1	-1	0	0
CCOC(=O)c1[nH]c(C)c(/C(O)=C2\C(=O)C(=O)N(CCCN3CCOCC3)C2c2cccs2)c1C (centres undefined)	15*	2	.
O=C(C[C@H]1CC[C@@H]2[C@H](COC[C@H](O)CN2CC2CCCC2)O1)NCc1ccc(Cl)cc1	-4	0	0
C[C@@H]1CN([C@H](C)CO)C(=O)c2cc(C3=CCCC3)cnc2O[C@H]1CN(C)C(=O)Nc1ccccc1	2	-1	49*
Cc1ccc(S(=O)(=O)N(C)C[C@@H]2Oc3ccc(N(C)C)cc3C(=O)N([C@H](C)CO)C[C@H]2C)cc1	0	0	36*
Cc1ccc(S(=O)(=O)Nc2ccc3c(c2)CC(=O)N([C@@H](C)CO)C[C@H](C)[C@@H](CN(C)CC2CC2)O3)cc1	1	-1	0
COc1ccc(CCNc2ncnc3c2oc2ccccc23)cc1OC	9.3*	.	.
C[C@H]1CN([C@@H](C)CO)S(=O)(=O)c2ccc(/C=C/c3ccccc3)cc2O[C@H]1CN(C)Cc1ccccc1	8.0*	.	.
COc1ccc2c3c([nH]c2c1)[C@H](CO)N(C(=O)CN(C)C)CC31CN(C(=O)c2ccncc2)C1	2	0	0
C[C@H](CO)N1C[C@H](C)[C@H](CN(C)C(=O)Nc2cccc3ccccc23)Oc2c(NC(=O)c3ccncc3)cccc2C1=O	-2	0	-7
O=C(Nc1cccc(F)c1)N1CCCCN2[C@H](CO)[C@@H](c3ccc(C#Cc4ccccc4)cc3)[C@@H]2C1	2	0	-1
SMILES	CFTR F508del cor	XiGFP reactiv	E-sel inducer
C[C@H]1CN([C@@H](C)CO)C(=O)CCCn2cc(nn2)CO[C@H]1CN(C)C(=O)c1cc(-c2ccccc2)on1	2	-1	1
CN1CCN(C(=O)C[C@@H]2CC[C@@H]3[C@H](COc4ccc(NC(=O)c5cscn5)cc4C(=O)N3C)O2)CC1	-2	0	0
COc1ccc(C2=CC(=O)C[C@H](c3ccc(OC)cc3)C2)cc1	2	0	0
O=C(N/N=C/c1ccccc1OC(F)F)c1cc(-c2ccncc2)nc2ccccc12	9.5*	1	.
C[C@H](CO)N1C[C@H](C)[C@@H](CN(C)C(=O)Nc2ccc(F)cc2)Oc2c(NC(=O)Nc3ccccc3)cccc2C1=O	-1	0	0
C[C@@H]1CN([C@H](C)CO)C(=O)c2cc(NS(=O)(=O)c3ccccc3)ccc2O[C@@H]1CN(C)C(=O)NC1CCCCC1	3	1	117*
CCC(C)(C)NC(=O)/C=C/c1ccccc1[N+](=O)[O-]	-2	0	4
COc1cccc(NC(=S)NCc2ccc3c(c2)cc(C)n3C)c1	-3	0	0
COc1ccccc1Cc1c(-c2ccc(C)cc2)nc2ccc(Br)cn12	5	0	1
CCc1ccc(OCc2n[nH]c(=S)n2Cc2ccccc2)cc1	4	0	.
Cc1onc(-c2ccccc2Cl)c1C(=O)N1CCN(c2cccc(Cl)c2)CC1	8.1*	1	0
C=CCN=c1scc(C)n1/N=C/c1ccc(O)c(O)c1	11*	1	0
CN(C)c1ccc(C=C2C=C(c3ccccc3)OC2=O)cc1	7	0	0
COc1ccc(S(=O)(=O)N2CC[C@@H]3[C@@H](CO)Nc4ccc(C5=CCCCC5)cc4[C@@H]32)cc1	9.0*	0	2
CC(C)Nc1nc(Oc2ccc(=O)n(-c3ccccc3)n2)nc(N(C)C)n1	1	0	0
O=C(/C=C/c1ccccn1)c1cc(Br)ccc1O	2	0	0
COc1ccc(NC(=O)Nc2ccc3c(c2)C(=O)N([C@@H](C)CO)C[C@H](C)[C@H](CN(C)C(=O)NC(C)C)O3)cc1	1	0	0
Cc1noc(C)c1S(=O)(=O)N(C)C[C@H]1Oc2ccc(NC(=O)Nc3ccc(F)cc3)cc2CC(=O)N([C@@H](C)CO)C[C@H]1C	3	0	-3
C=CCn1c(SCC(C)=O)nc2sc3c(c2c1=O)CCC3	5	0	0
COCC(=O)Nc1ccc2c(c1)[C@H]1C[C@@H](CC(=O)NCC3CC3)O[C@@H](CO)[C@H]1O2	2	0	-1
CCN(C(=O)COc1ccc2ccc(=O)oc2c1)C1CCCCC1	18*	0	-1
CC(C)CC#Cc1ccc2c(c1)O[C@H](CN(C)C(=O)c1cnccn1)[C@@H](C)CN([C@@H](C)CO)S2(=O)=O	-1	-2	0

Screening data (PubChem)
